According to ChEMBL document CHEMBL1147950, “Polyphenols based on isoflavones as inhibitors of Helicobacter pylori urease” (Bioorg Med Chem, 2007):
pIC50: −log10 of the molar value. Where “and” joins values, the source holds several entries; their conditions need not be identical. Identical values can stand only once.

What was measured:
[1] = target: Urease subunit alpha/Urease subunit beta (Helicobacter pylori (strain ATCC 700392 / 26695) (Campylobacterpylori)) (UniProt P69996+P14916); assay: Inhibition of Helicobacter pylori ATCC 43504 urease at 400 ug/mL after 3 hrs pre-incubation
Outline: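 Urease from H. pylori ATCC 43504 cultured 24 h at 37 °C in brucella broth with 10% heat-inactivated horse serum, microaerobic (5% O2, 10% CO2, 85% N2). 4 U enzyme preincubated with test compound 3 h at room temperature. Activity read as ammonia production by the indophenol method; percent inhibition recorded.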

[2] = target: T1, Urease subunit alpha/Urease subunit beta (Helicobacter pylori (strain ATCC 700392 / 26695) (Campylobacterpylori), UniProt P69996); assay: Inhibition of Helicobacter pylori ATCC 43504 urease after 3 hrs pre-incubation
Outline: (§1)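 Urease source: H. pylori ATCC 43504 grown 24 h at 37 °C, microaerobic (5% O2, 10% CO2, 85% N2), in brucella broth with 10% heat-inactivated horse serum. Enzyme (4 U) preincubated with test compound 3 h at room temperature. Ammonia production read by the indophenol method. IC50 values from triplicate measurements, reported as mean ± SD.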

[3] = target: T1, Urease subunit alpha/Urease subunit beta; assay: Inhibition of Helicobacter pylori ATCC 43504 urease in presence of 0.4 mM 2-mercaptoethanol after 3 hrs pre-incubation; outline: as §1
[4] = target: T1, Urease subunit alpha/Urease subunit beta; assay: Inhibition of Helicobacter pylori ATCC 43504 urease in presence of 0.4 mM dithiothreitol after 3 hrs pre-incubation; outline: as §1

T1 sequence (P69996 whole entry): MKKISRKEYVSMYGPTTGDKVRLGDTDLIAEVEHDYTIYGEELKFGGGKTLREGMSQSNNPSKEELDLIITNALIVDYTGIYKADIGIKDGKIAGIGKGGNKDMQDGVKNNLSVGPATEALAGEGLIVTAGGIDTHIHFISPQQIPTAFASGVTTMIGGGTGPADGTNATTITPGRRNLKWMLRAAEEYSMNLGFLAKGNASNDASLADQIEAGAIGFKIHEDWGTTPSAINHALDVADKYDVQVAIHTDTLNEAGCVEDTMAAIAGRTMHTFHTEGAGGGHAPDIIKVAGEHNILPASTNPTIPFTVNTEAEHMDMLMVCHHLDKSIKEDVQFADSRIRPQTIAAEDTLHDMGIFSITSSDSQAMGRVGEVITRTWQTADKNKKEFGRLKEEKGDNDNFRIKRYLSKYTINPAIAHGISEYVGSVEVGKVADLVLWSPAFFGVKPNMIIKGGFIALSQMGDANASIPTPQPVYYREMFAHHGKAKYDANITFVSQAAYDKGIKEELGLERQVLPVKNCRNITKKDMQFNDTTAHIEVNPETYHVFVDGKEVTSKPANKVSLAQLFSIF
T1 sequence (P14916 whole entry, further chain): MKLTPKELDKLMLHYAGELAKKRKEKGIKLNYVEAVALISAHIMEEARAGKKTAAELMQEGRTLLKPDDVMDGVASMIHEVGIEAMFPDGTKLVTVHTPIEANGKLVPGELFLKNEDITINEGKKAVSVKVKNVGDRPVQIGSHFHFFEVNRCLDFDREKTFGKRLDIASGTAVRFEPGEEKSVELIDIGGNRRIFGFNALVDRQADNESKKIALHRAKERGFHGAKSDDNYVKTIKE
Chain of Urease subunit alpha/Urease subunit beta (Helicobacter pylori (strain ATCC 700392 / 26695) (Campylobacterpylori)) (P14916 whole entry, looked up): as the sequence (P14916 whole entry, further chain) above
Chain of Urease subunit alpha/Urease subunit beta (Helicobacter pylori (strain ATCC 700392 / 26695) (Campylobacterpylori)) (P69996 whole entry, looked up): as the sequence (P69996 whole entry) above

Compound	inhibition [1]	pIC50 [2]	pIC50 [3]	pIC50 [4]
COc1ccc(CC(=O)c2ccc(O)c(O)c2O)cc1	44%	–	–	–
O=C(Cc1ccc(O)cc1)c1ccc(O)cc1O	16%	–	–	–
COc1c(O)cc(O)c(C(=O)Cc2ccc(O)cc2)c1O	17%	–	–	–
CC(=O)c1ccc(O)c(O)c1	41%	–	–	–
O=c1c(-c2ccc(O)cc2)coc2c(O)c(O)ccc12	81.7%	3.85	< 2.83	< 2.83
COc1ccc(CC(=O)c2ccc(O)cc2O)cc1	14%	–	–	–
CC(=O)c1ccc(O)c(O)c1O	38%	–	–	–
CC(=O)NO [ACETOHYDROXAMIC ACID]	–	4.77	4.72	4.74
Oc1ccc(CCc2ccc(O)c(O)c2O)cc1	94.5%	4.52	4.15	4.28
O=C(Cc1ccc(O)cc1)c1ccc(O)c(O)c1	39%	–	–	–
COc1c(O)cc(O)c2c(=O)c(-c3ccc(O)cc3)coc12	23% and 36%	–	–	–
CC(=O)c1ccc(O)cc1O	14%	–	–	–
O=C(Cc1ccc(O)cc1)c1ccc(O)c(O)c1O	51%	–	–	–
COc1ccc(CC(O)c2ccc(OC)c(OC)c2O)cc1 (configuration not stated)	42%	–	–	–
